Measurements from ChEMBL document CHEMBL4004835, “Discovery of Novel Disruptor of Silencing Telomeric 1-Like (DOT1L) Inhibitors using a Target-Specific Scoring Function for the (S)-Adenosyl-l-methionine (SAM)-Dependent Methyltransferase Family” (J Med Chem, 2017).
Active and inactive are the calls of the source. The calls are words filed in the database; no cut-off is given here.

Key:
[1] = test system: MV4-11; assay: Induction of apoptosis in human MV4-11 cells assessed as viable cells at 12.5 uM after 72 hrs by annexin V/FITC and propidium iodide staining-based flow cytometric analysis (reference value: 90.3 %); type: functional; settings: MV4-11, 72 h, read-out: Activity
[2] = biological target: Histone-lysine N-methyltransferase EZH2 (Homo sapiens) (UniProt Q15910); assay: Inhibition of EZH2 (unknown origin) at 50 and 100 uM preincubated for 15 mins followed by substrate and [3H]-SAM addition for 60 mins in presence of H3K27me peptide measured after 60 mins by liquid scintillation counting method
Sequence of Histone-lysine N-methyltransferase EZH2 (Homo sapiens) (Q15910 whole entry, looked up): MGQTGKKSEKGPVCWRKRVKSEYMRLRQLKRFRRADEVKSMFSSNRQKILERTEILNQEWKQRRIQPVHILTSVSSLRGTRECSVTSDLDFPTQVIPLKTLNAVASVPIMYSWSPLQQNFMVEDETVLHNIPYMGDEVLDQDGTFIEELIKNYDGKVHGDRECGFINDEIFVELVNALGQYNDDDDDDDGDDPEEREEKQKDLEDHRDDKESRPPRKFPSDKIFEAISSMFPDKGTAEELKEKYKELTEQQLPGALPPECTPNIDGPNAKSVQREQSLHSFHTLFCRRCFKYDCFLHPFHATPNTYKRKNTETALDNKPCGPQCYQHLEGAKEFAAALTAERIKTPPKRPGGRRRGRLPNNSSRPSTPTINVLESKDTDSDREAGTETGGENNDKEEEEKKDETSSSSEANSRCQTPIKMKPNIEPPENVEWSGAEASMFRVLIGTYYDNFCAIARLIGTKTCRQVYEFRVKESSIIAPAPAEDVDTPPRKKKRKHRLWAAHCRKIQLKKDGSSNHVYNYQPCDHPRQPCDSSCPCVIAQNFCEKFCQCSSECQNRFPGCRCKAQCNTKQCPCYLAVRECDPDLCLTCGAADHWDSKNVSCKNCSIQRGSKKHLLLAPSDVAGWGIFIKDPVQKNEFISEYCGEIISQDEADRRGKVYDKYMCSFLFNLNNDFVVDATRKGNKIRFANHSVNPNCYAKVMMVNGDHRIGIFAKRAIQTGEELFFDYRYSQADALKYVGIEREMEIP
In short: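 In modified Tris buffer with H3K27me peptide, enzyme preincubated 15 min at room temperature; substrate added to start; stopped with cold SAM; mix on Flashplate at least 60 min at room temperature, washed with water plus 0.1% Tween-20, read by scintillation counting.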

[3] = test system: MV4-11; assay: Induction of cell cycle arrest in human MV4-11 cells assessed as accumulation at S phase at 25 uM after 48 hrs by propidium iodide/RNase-staining based flow cytometric analysis (reference value: 24.40 %); type: functional
In short: (§1)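 MV4-11 cells (2 × 10^6) seeded in 12-well dishes, treated with different concentrations for 48 h, processed with a PI/RNase staining kit and analysed for cell-cycle distribution by FACSCalibur flow cytometry.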

[4] = test system: Kasumi 1; assay: Cytotoxicity against human Kasumi-1 cells assessed as reduction in cell viability after 72 hrs by alamar blue assay; type: functional, cell-based; settings: Kasumi 1, 72 h
In short: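 Cells cultured in RPMI 1640 with 10% FBS and 1% penicillin/streptomycin, treated with a range of concentrations or equal DMSO, 37 °C, 5% CO2, 72 h. Viability read by alamar blue (ex 544/em 590 nm); percent proliferation and IC50 curve fitted.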

[5] = test system: MV4-11; assay: Induction of apoptosis in human MV4-11 cells assessed as necrotic cells at 50 uM after 72 hrs by annexin V/FITC and propidium iodide staining-based flow cytometric analysis (reference value: 0.04 %); type: functional
[6] = test system: MV4-11; assay: Induction of apoptosis in human MV4-11 cells assessed as late apoptotic cells at 25 uM after 72 hrs by annexin V/FITC and propidium iodide staining-based flow cytometric analysis (reference value: 4.02 %); type: functional
[7] = test system: MV4-11; assay: Induction of cell cycle arrest in human MV4-11 cells assessed as accumulation at G1 phase at 6.25 uM after 48 hrs by propidium iodide/RNase-staining based flow cytometric analysis (reference value: 68.16 %); type: functional; in short: as §1
[8] = biological target: DNA (cytosine-5)-methyltransferase 1 (Homo sapiens) (UniProt P26358); assay: Inhibition of DNMT1 (unknown origin) at 50 and 100 uM preincubated for 15 mins followed by poly(dI-DC) substrate and [3H]-SAM addition after 120 mins by liquid MicroBeta counting
Sequence of DNA (cytosine-5)-methyltransferase 1 (Homo sapiens) (P26358 whole entry): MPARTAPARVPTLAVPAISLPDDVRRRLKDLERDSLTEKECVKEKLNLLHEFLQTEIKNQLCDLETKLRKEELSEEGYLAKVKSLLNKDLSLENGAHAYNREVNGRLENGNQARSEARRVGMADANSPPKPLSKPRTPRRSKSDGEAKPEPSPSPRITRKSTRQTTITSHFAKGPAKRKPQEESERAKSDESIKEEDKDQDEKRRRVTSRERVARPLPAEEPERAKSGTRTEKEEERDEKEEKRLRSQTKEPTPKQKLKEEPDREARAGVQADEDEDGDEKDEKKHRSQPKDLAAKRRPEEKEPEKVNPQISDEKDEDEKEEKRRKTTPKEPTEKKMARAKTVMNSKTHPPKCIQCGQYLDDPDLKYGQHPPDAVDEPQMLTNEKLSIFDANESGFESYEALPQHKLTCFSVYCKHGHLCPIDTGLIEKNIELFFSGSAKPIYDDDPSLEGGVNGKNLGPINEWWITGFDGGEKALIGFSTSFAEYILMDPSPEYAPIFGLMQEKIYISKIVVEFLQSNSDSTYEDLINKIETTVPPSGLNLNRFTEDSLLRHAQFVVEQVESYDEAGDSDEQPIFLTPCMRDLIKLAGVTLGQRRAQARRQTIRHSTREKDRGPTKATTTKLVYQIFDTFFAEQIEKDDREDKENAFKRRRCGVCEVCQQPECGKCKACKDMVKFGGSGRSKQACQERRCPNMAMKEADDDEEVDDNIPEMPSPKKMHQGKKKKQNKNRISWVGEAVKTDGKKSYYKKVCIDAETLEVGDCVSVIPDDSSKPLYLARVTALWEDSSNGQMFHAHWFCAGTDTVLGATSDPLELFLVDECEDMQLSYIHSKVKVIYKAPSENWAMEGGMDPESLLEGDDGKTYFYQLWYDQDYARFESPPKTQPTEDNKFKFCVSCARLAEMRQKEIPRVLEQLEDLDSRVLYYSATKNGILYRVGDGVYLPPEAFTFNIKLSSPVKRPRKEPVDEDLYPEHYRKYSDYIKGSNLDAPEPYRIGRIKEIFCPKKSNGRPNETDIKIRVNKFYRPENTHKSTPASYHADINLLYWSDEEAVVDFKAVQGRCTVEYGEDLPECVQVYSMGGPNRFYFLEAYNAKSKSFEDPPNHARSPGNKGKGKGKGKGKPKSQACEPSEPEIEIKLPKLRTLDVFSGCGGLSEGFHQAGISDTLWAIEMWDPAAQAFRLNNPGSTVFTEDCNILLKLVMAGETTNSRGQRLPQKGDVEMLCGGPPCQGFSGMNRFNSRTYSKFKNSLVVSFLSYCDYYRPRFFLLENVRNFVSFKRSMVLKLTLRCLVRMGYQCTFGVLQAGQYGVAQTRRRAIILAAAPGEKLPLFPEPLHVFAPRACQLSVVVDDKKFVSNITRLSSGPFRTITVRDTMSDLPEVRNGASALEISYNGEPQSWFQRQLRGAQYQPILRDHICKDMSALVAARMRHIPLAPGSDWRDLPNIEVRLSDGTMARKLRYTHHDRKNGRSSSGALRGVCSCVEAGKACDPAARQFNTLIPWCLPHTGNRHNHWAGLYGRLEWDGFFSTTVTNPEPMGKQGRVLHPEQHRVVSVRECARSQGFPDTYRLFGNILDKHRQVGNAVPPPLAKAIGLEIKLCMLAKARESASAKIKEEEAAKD
In short: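 In modified Tris buffer, enzyme preincubated 15 min at room temperature; poly(dI-dC) substrate and [3H]SAM added; 120 min at 37 °C; reaction transferred to 0.5% PEI-pretreated filter plates, vacuumed, read by MicroBeta; SAH as positive control.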

[9] = test system: MV4-11; assay: Induction of cell cycle arrest in human MV4-11 cells assessed as accumulation at S phase at 12.5 uM after 48 hrs by propidium iodide/RNase-staining based flow cytometric analysis (reference value: 24.40 %); type: functional; in short: as §1
[10] = test system: MV4-11; assay: Induction of apoptosis in human MV4-11 cells assessed as early apoptotic cells at 6.25 uM after 72 hrs by annexin V/FITC and propidium iodide staining-based flow cytometric analysis (reference value: 5.66 %); type: functional
[11] = test system: MV4-11; assay: Induction of cell cycle arrest in human MV4-11 cells assessed as accumulation at S phase at 6.25 uM after 48 hrs by propidium iodide/RNase-staining based flow cytometric analysis (reference value: 24.40 %); type: functional; in short: as §1
[12] = biological target: T1, Histone-lysine N-methyltransferase, H3 lysine-79 specific (Homo sapiens, UniProt Q8TEK3); assay: Inhibition of N-terminal 6His-tagged human DOT1L (1 to 416 residues) expressed in Escherichia coli BL21(DE3) at preincubated for 15 mins followed by [3H]-SAM addition measured after 120 mins by radioactive methylation assay
In short: (§2)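 DOT1L and compound preincubated 15 min at room temperature; oligonucleosome and 3H-SAM added; reaction 120 min at room temperature, stopped with cold SAM; transferred to 0.5% PEI-pretreated filter plate, washed 3× with water, read by liquid scintillation counting.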
Target sequence in this assay (Q8TEK3 whole entry, the tested form may be a part): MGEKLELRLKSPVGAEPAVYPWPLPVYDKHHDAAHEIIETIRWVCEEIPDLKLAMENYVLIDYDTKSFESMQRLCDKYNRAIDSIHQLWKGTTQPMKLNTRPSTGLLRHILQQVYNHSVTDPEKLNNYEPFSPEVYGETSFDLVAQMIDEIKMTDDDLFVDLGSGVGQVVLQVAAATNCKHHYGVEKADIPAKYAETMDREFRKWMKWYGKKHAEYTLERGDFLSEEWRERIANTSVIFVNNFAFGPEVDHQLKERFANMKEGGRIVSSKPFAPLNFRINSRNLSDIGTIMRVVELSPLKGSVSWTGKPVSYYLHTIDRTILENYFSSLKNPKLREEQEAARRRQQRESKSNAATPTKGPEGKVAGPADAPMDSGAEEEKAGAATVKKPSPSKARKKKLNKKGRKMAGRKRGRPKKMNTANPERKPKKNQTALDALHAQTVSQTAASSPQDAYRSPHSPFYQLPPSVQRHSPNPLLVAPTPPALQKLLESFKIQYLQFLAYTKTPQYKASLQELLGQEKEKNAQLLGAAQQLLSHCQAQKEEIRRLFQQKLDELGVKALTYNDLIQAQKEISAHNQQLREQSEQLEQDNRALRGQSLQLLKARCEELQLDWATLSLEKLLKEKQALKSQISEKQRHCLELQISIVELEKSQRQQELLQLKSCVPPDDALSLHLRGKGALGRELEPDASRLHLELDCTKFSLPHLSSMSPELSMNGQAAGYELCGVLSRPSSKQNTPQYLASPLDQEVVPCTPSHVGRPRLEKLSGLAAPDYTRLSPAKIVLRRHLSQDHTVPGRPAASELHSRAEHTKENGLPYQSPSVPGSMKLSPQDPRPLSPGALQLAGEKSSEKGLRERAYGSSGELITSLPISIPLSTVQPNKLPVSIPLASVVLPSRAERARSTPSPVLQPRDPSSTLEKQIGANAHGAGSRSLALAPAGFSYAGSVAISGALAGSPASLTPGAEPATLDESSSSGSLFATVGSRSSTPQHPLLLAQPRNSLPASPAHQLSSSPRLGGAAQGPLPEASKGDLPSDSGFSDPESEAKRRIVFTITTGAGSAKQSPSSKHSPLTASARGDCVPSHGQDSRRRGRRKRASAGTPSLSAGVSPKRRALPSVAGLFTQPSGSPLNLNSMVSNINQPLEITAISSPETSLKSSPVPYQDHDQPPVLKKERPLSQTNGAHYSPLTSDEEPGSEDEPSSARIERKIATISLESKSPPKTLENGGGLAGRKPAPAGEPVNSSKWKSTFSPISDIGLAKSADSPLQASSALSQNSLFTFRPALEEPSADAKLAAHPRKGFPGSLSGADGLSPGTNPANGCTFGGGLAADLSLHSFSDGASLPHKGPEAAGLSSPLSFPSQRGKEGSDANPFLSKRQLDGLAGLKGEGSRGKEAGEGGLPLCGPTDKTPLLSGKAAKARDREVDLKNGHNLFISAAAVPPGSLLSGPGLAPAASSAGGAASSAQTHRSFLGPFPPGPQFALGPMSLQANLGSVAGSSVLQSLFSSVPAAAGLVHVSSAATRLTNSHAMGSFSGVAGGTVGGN

[13] = test system: MV4-11; assay: Induction of apoptosis in human MV4-11 cells assessed as viable cells at 50 uM after 72 hrs by annexin V/FITC and propidium iodide staining-based flow cytometric analysis (reference value: 90.3 %); type: functional; settings: MV4-11, 72 h, read-out: Activity
[14] = test system: MV4-11; assay: Induction of apoptosis in human MV4-11 cells assessed as late apoptotic cells at 12.5 uM after 72 hrs by annexin V/FITC and propidium iodide staining-based flow cytometric analysis (reference value: 4.02 %); type: functional
[15] = test system: MV4-11; assay: Induction of cell cycle arrest in human MV4-11 cells assessed as accumulation at S phase at 50 uM after 48 hrs by propidium iodide/RNase-staining based flow cytometric analysis (reference value: 24.40 %); type: functional; in short: as §1
[16] = test system: MV4-11; assay: Induction of cell cycle arrest in human MV4-11 cells assessed as accumulation at G1 phase at 50 uM after 48 hrs by propidium iodide/RNase-staining based flow cytometric analysis (reference value: 68.16 %); type: functional; in short: as §1
[17] = test system: MV4-11; assay: Induction of apoptosis in human MV4-11 cells assessed as early apoptotic cells at 25 uM after 72 hrs by annexin V/FITC and propidium iodide staining-based flow cytometric analysis (reference value: 5.66 %); type: functional
[18] = biological target: T1, Histone-lysine N-methyltransferase, H3 lysine-79 specific; assay: Inhibition of N-terminal 6His-tagged human DOT1L (1 to 416 residues) expressed in Escherichia coli BL21(DE3) at 50 and 100 uM preincubated for 15 mins followed by [3H]-SAM addition measured after 120 mins by radioactive methylation assay; in short: as §2
Target sequence in this assay (Q8TEK3 whole entry, looked up, the tested form may be a part): as the sequence (Q8TEK3 whole entry, the tested form may be a part) above

[19] = test system: MV4-11; assay: Induction of apoptosis in human MV4-11 cells assessed as late apoptotic cells at 50 uM after 72 hrs by annexin V/FITC and propidium iodide staining-based flow cytometric analysis (reference value: 4.02 %); type: functional
[20] = test system: MV4-11; assay: Induction of apoptosis in human MV4-11 cells assessed as necrotic cells at 25 uM after 72 hrs by annexin V/FITC and propidium iodide staining-based flow cytometric analysis (reference value: 0.04 %); type: functional
[21] = biological target: T1, Histone-lysine N-methyltransferase, H3 lysine-79 specific; assay: Inhibition of N-terminal 6His-tagged human DOT1L (1 to 416 residues) expressed in Escherichia coli BL21(DE3) at 50 uM preincubated for 15 mins followed by [3H]-SAM addition measured after 120 mins by radioactive methylation assay; in short: as §2
Target sequence in this assay (Q8TEK3 whole entry, looked up, the tested form may be a part): as the sequence (Q8TEK3 whole entry, the tested form may be a part) above

[22] = test system: MV4-11; assay: Induction of cell cycle arrest in human MV4-11 cells assessed as accumulation at G2 phase at 6.25 uM after 48 hrs by propidium iodide/RNase-staining based flow cytometric analysis (reference value: 7.44 %); type: functional; in short: as §1
[23] = biological target: Protein arginine N-methyltransferase 1 (Homo sapiens) (UniProt Q99873); assay: Inhibition of PRMT1 (unknown origin) preincubated for 15 mins followed by biotinylated H3R2 substrate/[…]SAM addition for 60 mins measured after further 60 mins by AlphaLISA assay
Sequence of Protein arginine N-methyltransferase 1 (Homo sapiens) (Q99873 whole entry, looked up): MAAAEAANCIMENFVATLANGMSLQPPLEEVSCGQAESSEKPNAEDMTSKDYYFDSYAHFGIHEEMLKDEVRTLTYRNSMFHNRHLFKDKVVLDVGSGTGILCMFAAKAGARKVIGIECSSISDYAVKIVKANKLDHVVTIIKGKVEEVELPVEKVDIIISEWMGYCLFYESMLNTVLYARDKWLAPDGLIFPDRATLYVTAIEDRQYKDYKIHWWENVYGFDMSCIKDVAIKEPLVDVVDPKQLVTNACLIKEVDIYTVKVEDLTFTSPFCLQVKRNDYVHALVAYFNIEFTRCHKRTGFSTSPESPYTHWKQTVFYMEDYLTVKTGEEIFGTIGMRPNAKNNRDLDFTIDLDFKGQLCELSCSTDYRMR
In short: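 Enzyme incubated 15 min at room temperature; biotinylated H3R2 peptide (50 nM final) and SAM (300 nM final) added; at 60 min acceptor beads (10 μg/mL final) stop the reaction; after 60 min, donor beads (10 μg/mL final) added, 30 min at room temperature in low light; alpha signal read.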

- inhibition [2]: < 40%
- inhibition [8]: < 40%
- IC50 [12]: 8.29 µM
- inhibition [18]: Active
- inhibition [21]: 68%
- inhibition [23]: < 40%
SMILES: Fc1cccc(-c2nn3c(Cn4nnc5ccccc54)nnc3s2)c1
- viability at 12.5 µM [1]: 10.6%
- Activity [3]: 15.82%
- IC50 [4]: > 200 µM
- Activity [5]: 0.28%
- Activity [6]: 33.5%
- Activity [7]: 67.64%
- Activity [9]: 25.38%
- Activity [10]: 49.5%
- Activity [11]: 26.56%
- viability at 50 µM [13]: 3.75%
- Activity [14]: 35.5%
- Activity [15]: 17.76%
- Activity [16]: 82.24%
- Activity [17]: 58.2%
- Activity [19]: 40.8%
- Activity [20]: 1.6%
- Activity [22]: 5.8%
